MrgX1 antag = human MrgX1 receptor antagonism, primary screen. MRGX1-HEK293 calcium flux, Fluo-4, BAM8-22 antagonism; stronger effect = lower value. B-score at 10 µM. 1.3% of 310,000 active;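 active means calcium-response B-score plate-corrected more than 3 library SD below zero, starting fluorescence within 5 deviations, no agonist response on first addition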;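 further: peak minus trough fluorescence over baseline after final BAM8-22 challenge near maximal dose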
Target sequence (Q96LB2 whole entry, looked up): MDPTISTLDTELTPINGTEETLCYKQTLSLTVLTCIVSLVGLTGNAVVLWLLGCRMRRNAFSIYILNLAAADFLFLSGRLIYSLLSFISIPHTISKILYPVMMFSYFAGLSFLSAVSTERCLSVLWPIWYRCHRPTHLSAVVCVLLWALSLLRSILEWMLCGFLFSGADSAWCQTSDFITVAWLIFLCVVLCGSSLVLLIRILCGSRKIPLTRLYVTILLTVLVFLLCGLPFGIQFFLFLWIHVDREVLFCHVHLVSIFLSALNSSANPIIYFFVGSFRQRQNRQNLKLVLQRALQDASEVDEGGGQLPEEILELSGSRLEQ
MrgX1 ag = human MrgX1 receptor agonism, primary screen; 0.44% of 310,000 active; Q96LB2; MrgX1-HEK293 cells, Fluo-4 calcium fluorescence, agonist mode; stronger effect = higher value; B-score at 10 µM;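 active means calcium response B-score plate-corrected fluorescence ratio at least 3 library SD, with starting fluorescence B-score inside 5 SD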
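Material: MrgX1-expressing HEK293 cells / Dosing: compound as first of three additions / Incubation: overnight seeding, then 1 h dark dye loading / Signal: Fluo-4 NW calcium fluorescence / Evaluation: B-scored fluorescence response ratio / Benchmarks: positive and negative control wells on each plate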
MrgX1 allo act = human MrgX1 positive allosteric modulation, primary screen; Q96LB2; MrgX1-HEK293, Fluo-4 calcium flux, FDSS; stronger effect = higher value; 0.63% of 310,000 active; B-score at 10 µM; AID 588675;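 active means plate-corrected calcium response at least 3 library SD above typical, normal starting fluorescence, not activating the receptor alone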;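 further: compound read alongside a low EC10 to EC30 dose of BAM8-22 agonist; peak minus trough fluorescence over baseline measured at the second addition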
RGS4 inh = inhibitors of human RGS4; P49798; HEK293 M3R/RGS4 inducible, Fluo-4 calcium flux; stronger effect = higher value; triggered by carbachol at its EC20; B-score at 10 µM; 0.45% of 310,000 active;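 active means B-score, a plate-corrected calcium signal, over three deviations above library mean, with baseline fluorescence within five deviations of library mean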;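 further: RGS4 expression induced by doxycycline in cells with stable M3 receptor; B-score is computed from the integrated fluorescence ratio over baseline after carbachol; higher B-score means a larger calcium signal and so more RGS4 inhibition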
Target sequence (P49798 whole entry, looked up): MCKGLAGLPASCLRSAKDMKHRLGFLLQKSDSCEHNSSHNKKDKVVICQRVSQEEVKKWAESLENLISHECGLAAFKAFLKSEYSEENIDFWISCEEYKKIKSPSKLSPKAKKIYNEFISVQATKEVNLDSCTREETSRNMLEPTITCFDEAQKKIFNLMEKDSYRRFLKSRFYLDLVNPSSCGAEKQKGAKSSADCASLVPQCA
RGS4 act = potentiators or activators of RGS4 | 0.92% of 310,000 active | AID 463111 | B-score at 10 µM | HEK293 M3R/inducible RGS4, carbachol calcium flux Fluo4; stronger effect = lower value;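 active means B-score of the integrated calcium signal more than 4 SD below the library mean, with starting fluorescence not abnormally high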;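 further: negative B-score means reduced calcium response which marks RGS4 activation or potentiation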
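Material: Inducible-RGS4 HEK293 cells carrying M3 receptor; also added: carbachol at ECmax as muscarinic agonist stimulus; incubation: compound preincubation 20 min at room temperature before agonist; signal: Fluo4-AM (2 µM) calcium-flux fluorescence, kinetic read; measure: integrated calcium ratio converted to B score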
MrgX1 antag conf = reconfirmed antagonist of human MrgX1 receptor signaling; remaining BAM8-22 calcium response % of control (stronger effect = lower value), % at 10 µM; AID 602420; 19% of 2,300 active; MrgX1-HEK293, BAM8-22 calcium flux, Fluo-4; stronger effect = lower value; shares compounds with MrgX1 antag;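 active means remaining agonist calcium response no higher than 100% minus 3 SD of agonist-only control wells, with starting fluorescence near control levels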;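 further: agonist BAM8-22 given at a near maximal EC90 to ECmax level; peak minus minimum fluorescence divided by baseline after agonist addition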
HEK293 Ca flux = counter-screen for MrgX1 antagonists: effect in parental HEK293 cells; fluorescence ratio F(max-min)/F0 at 10 µM; shares compounds with MrgX1 antag; 2% of 4,000 active; Fluo-4 calcium fluorescence, FDSS;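 active means duplicate-averaged calcium fluorescence ratio at least three times the standard deviation of buffer wells, a nonspecific response in parental cells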
HEK293 Ca counter = activity in parental HEK293 cells without MrgX1. shares compounds with MrgX1 antag. parental HEK293 calcium flux, Fluo-4 fluorescence ratio; stronger effect = higher value. fluorescence ratio F(max-min)/F0 at 10 µM. 0.4% of 4,000 active;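 active means calcium fluorescence ratio, averaged over duplicates, at least 3 SD of the buffer-well ratio, meaning a nonspecific response in receptor-free cells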;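 further: untransfected parental HEK293 lacking MrgX1 used as counterscreen for MrgX1 allosteric activators; fluorescence change taken during the second addition on a kinetic imager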
HEK293 Ca cntr2 = MrgX1 activator counter-screen hit in parental HEK293 cells. shares compounds with MrgX1 antag. Fluo-4 calcium fluorescence (FDSS); stronger effect = higher value. fluorescence ratio F(max-min)/F0 at 10 µM. 8.7% of 4,000 active. AID 624115;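 active means calcium fluorescence ratio at least three times the spread of buffer wells, meaning a non-specific response in parental cells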
Hits are given with their value; – = inactive; · = no result given. An excerpt weighted towards active compounds, which were near 3.5% of everything screened.

SMILES	MrgX1 antag	MrgX1 ag	MrgX1 allo act	RGS4 inh	RGS4 act	MrgX1 antag conf	HEK293 Ca flux	HEK293 Ca counter	HEK293 Ca cntr2
O=C(NC1CCN(C(=O)c2cccc([N+](=O)[O-])c2)CC1)c1ccccc1	–	–	–	–	–	·	·	·	·
CCOC(=O)N1CCN(CC(=O)N2c3ccccc3Sc3ccccc32)CC1	–	–	–	–	–	·	·	·	·
Nc1nonc1-c1nc2ccccc2n1CC(=O)NC1CCCC1	–	–	–	–	–	·	·	·	·
O=C(NCCOC(=O)c1cccs1)c1cccnc1	-7.8	–	–	–	–	–	–	–	–
CC(C)n1nc(C(=O)Nc2nc3ccc(S(C)(=O)=O)cc3s2)c2ccccc2c1=O	–	–	–	–	–	·	·	·	·
COc1ccccc1-n1c(C)nc2cc(C(=O)O)ccc21	-4.81	–	–	–	–	–	–	–	–
COC(=O)c1ccc(C2C(C(=O)c3cc4ccccc4o3)=C(O)C(=O)N2c2cc(C)on2)cc1 (configuration not stated)	-5.2	–	–	–	–	82.1%	–	–	–
Cc1ccc(NC(=S)NCCc2ccc(F)cc2)c(C)c1	-6.15	–	–	–	–	–	–	–	–
O=C(CN1C(=O)NC2(CCCCC2)C1=O)NCC(=O)Nc1ccc(F)c(F)c1	–	–	–	–	–	·	·	·	·
CN(CC(=O)c1c(N)n(C)c(=O)n(C)c1=O)c1ccccc1	-5.77	–	–	–	–	72.3%	–	–	–
O=C(/C=C/c1cccs1)N1CCC2(CC1)Oc1ccc(Cl)cc1C(=O)C21CC(c2ccc(Cl)cc2)=NO1 (configuration not stated)	–	–	–	–	–	·	·	·	·
CCOC(=O)c1c(NC(=O)COC(=O)c2ccc(O)cc2)sc(C(=O)NC)c1C	–	–	–	–	–	·	·	·	·
COc1ccc(C(=O)NCC(=O)OCC(=O)Nc2sccc2C#N)cc1OC	-4.63	–	–	–	–	–	–	–	–
CC(=O)Nc1ccc(NC(=O)CN(C)S(=O)(=O)c2ccc3c(c2)CCC(=O)N3)cc1	–	–	–	–	–	·	·	·	·
COC(=O)c1cccnc1NC(=S)NC1CCCCC1	-4.8	–	–	–	–	–	–	–	–
CCCCN(C(=O)C(C)Oc1ccc(Cl)cc1)c1c(N)n(CCCC)c(=O)[nH]c1=O (configuration not stated)	–	–	–	–	–	·	·	·	·
CCOC(=O)c1cnc2c(-c3ccccc3)cnn2c1C	-5.05	–	–	–	–	–	–	–	–
CCN1CCN(C(=O)/C(C#N)=C/c2ccc(OC(F)F)cc2)CC1	–	–	–	–	–	·	·	·	·
O=C(CSc1nc(-c2ccc(F)cc2)cs1)N1CCOCC1	-9.2	–	–	–	–	–	–	–	–
CC(Oc1ccc(Cl)cc1)C(=O)Nc1ccc(S(=O)(=O)Nc2nccs2)cc1 (configuration not stated)	-5.6	–	–	–	–	–	–	–	51
CN(C)CCCC(C)(O)C(Cc1ccccc1)c1ccccc1 (configuration not stated)	-6.5	–	–	–	–	–	–	–	–
CCNc1nc(Oc2c(Cl)cccc2Cl)cc(C(F)(F)F)n1	–	–	–	–	–	·	·	·	·
Cc1cccc(-n2c(-c3csc(C(C)C)c3)n[nH]c2=S)c1	–	–	–	–	–	·	·	·	·
COc1cccc2cc(C(=O)C3=C(O)C(=O)N(c4cc(C)on4)C3c3cccs3)oc12 (configuration not stated)	-5.08	–	–	–	–	–	–	–	–
CCOC(=O)C1=C(O)CSC1=Nc1cccc2ccccc12	–	–	–	–	–	·	·	·	·
SMILES	MrgX1 antag	MrgX1 ag	MrgX1 allo act	RGS4 inh	RGS4 act	MrgX1 antag conf	HEK293 Ca flux	HEK293 Ca counter	HEK293 Ca cntr2
Cc1ccc(C)c(NC(=O)CN(C)S(=O)(=O)c2cccc3cccnc23)c1	–	–	–	–	–	·	·	·	·
CCN(CC)c1ccc(/C=C/c2cc(-c3ccccc3)c3ccccc3n2)cc1	-15.2	–	–	–	–	–	0.0645	–	–
Cc1ccc(N2CN(Cc3cccnc3)CNC2=S)c(C)c1	–	–	–	–	–	·	·	·	·
Cc1cccc(C(=O)Nc2ccc(S(=O)(=O)Nc3nc(C)cc(C)n3)cc2)c1	–	–	–	–	–	·	·	·	·
CC(OC(=O)COc1cccc2c1OC(C)(C)C2)C(=O)Nc1ccc(S(N)(=O)=O)cc1 (configuration not stated)	-5.4	–	–	–	–	–	–	–	–
CCOc1ccc(CC(=O)Nc2cc(=O)n(C)c(=O)n2C)cc1	–	–	–	–	–	·	·	·	·
O=c1cc(-c2ccc(Cl)cc2)oc(=O)[nH]1	–	–	–	–	–	·	·	·	·
CCOC(=O)N1CCN(C(=O)CSCC(=O)Nc2nc(-c3ccccc3)cs2)CC1	–	–	–	–	–	·	·	·	·
O=C(Nc1ccc(Cl)c(C(F)(F)F)c1)N1CCCC(O)C1 (configuration not stated)	-6.2	–	–	–	–	–	–	–	–
Cc1ccc(-n2nc3c(SCCN4CCOCC4)nnc(C)c3c2C)cc1	–	–	–	–	–	·	·	·	·
CCOC(=O)c1cc2occc2n1CCCN1C(=O)c2ccccc2C1=O	-6.1	–	–	–	–	–	–	–	–
CCc1sc(NC(C)=O)nc1-c1ccccc1	–	–	–	–	–	·	·	·	·
C=CCc1cccc2cc(C(=O)Nc3ccc(CC(=O)O)cc3)c(=O)oc12	–	–	–	–	–	·	·	·	·
CC(=O)Nc1cccc(C(=O)OCC(=O)Nc2c(C)nn(-c3ccccc3)c2C)c1	–	–	–	–	–	·	·	·	·
COc1ccc(/C=C/C(=O)NC(=S)NNC(=O)Cc2cccs2)cc1OC	–	–	–	–	–	·	·	·	·

Compound activity (PubChem)
